In ChEMBL document CHEMBL4732196, “Structural optimization towards promising β-methyl-4-acrylamido quinoline derivatives as PI3K/mTOR dual inhibitors for anti-cancer therapy: The in vitro and in vivo biological evaluation” (Eur J Med Chem, 2021):
Active and inactive are the calls of the source. The rule behind the calls is not given here.

Tests used:
[1] = biological target: Phosphatidylinositol 4,5-bisphosphate 3-kinase catalytic subunit alpha isoform (Homo sapiens, UniProt P42336); assay: Inhibition of recombinant human PI3Kalpha using PIP2 as substrate incubated for 1 hr by kinase-glo luminescent assay
[2] = biological target: T1, Serine/threonine-protein kinase mTOR (Homo sapiens, UniProt P42345); assay: Inhibition of recombinant human N-terminal FLAG-tagged mTOR (1362 to end amino acids) using ULight-4E-BP1 as substrate incubated for 1 hr by LANCE Ultra assay
PC-3 = assay: Growth inhibition of human PC3 cells after 72 hrs by sulforhodamine B assay; assay type: functional
U-87 MG = assay: Growth inhibition of human U87MG cells after 72 hrs by sulforhodamine B assay; assay type: functional, U-87MG ATCC
[3] = MRT(0 to t) in Sprague-Dawley rat at 5 mg/kg, po; assay type: ADME, organism-based; conditions: in vivo
How it was run: (§1)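 Male Sprague-Dawley rats (n = 3) received a single 5 mg/kg oral gavage dose formulated as a suspension in 0.5% methylcellulose. Plasma concentration-time curves were recorded and mean PK parameters derived.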

[4] = MRT(0 to infinity) in Sprague-Dawley rat at 5 mg/kg, po; assay type: ADME, organism-based; conditions: in vivo; how it was run: as §1
U87 [5] = assay: Inhibition of PI3K in human U87MG cells assessed as suppression of phosphorylation of AKT at Ser473 residue at 25 nM after 3 hrs by Western blot analysis; assay type: cell-based
How it was run: (§2)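 U87MG cells seeded at 1×10^6 per well, incubated overnight at 37 °C, 5% CO₂, then treated at various concentrations for 3 h at 37 °C. Western blot for phospho-Akt (Ser473, Thr308), phospho-S6 (Ser235/236) and phospho-4E-BP1 (Thr37/46), with GAPDH as internal control. Bands quantified as mean ± SD, n = 3 biological replicates, versus untreated cells.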

U87 [6] = assay: Inhibition of PI3K in human U87MG cells assessed as suppression of phosphorylation of AKT at Thr308 residue at 25 nM after 3 hrs by Western blot analysis; assay type: cell-based; how it was run: as §2
[7] = biological target: T1, Serine/threonine-protein kinase mTOR; assay: Inhibition of mTOR in human U87MG cells assessed as suppression of phosphorylation of S6 ribosomal at Ser235/236 residues at 25 nM after 3 hrs by Western blot analysis; assay type: cell-based; conditions: U87
How it was run: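 U87MG cells were seeded at 1×10^6 per well and held overnight at 37 °C, 5% CO2. They were then exposed to a range of inhibitor concentrations for 3 h at 37 °C. Phospho-Akt (Ser473, Thr308), phospho-S6 (Ser235/236) and phospho-4E-BP1 (Thr37/46) were measured by Western blot with GAPDH as loading control. Bands were quantified as mean ± SD of 3 biological replicates against untreated cells.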

[8] = biological target: T1, Serine/threonine-protein kinase mTOR; assay: Inhibition of mTOR in human U87MG cells assessed as suppression of phosphorylation of S6 ribosomal at 25 nM after 3 hrs by Western blot analysis; conditions: U87

Phosphatidylinositol 4,5-bisphosphate 3-kinase catalytic subunit alpha isoform, sequence (P42336 whole entry, canonical isoform): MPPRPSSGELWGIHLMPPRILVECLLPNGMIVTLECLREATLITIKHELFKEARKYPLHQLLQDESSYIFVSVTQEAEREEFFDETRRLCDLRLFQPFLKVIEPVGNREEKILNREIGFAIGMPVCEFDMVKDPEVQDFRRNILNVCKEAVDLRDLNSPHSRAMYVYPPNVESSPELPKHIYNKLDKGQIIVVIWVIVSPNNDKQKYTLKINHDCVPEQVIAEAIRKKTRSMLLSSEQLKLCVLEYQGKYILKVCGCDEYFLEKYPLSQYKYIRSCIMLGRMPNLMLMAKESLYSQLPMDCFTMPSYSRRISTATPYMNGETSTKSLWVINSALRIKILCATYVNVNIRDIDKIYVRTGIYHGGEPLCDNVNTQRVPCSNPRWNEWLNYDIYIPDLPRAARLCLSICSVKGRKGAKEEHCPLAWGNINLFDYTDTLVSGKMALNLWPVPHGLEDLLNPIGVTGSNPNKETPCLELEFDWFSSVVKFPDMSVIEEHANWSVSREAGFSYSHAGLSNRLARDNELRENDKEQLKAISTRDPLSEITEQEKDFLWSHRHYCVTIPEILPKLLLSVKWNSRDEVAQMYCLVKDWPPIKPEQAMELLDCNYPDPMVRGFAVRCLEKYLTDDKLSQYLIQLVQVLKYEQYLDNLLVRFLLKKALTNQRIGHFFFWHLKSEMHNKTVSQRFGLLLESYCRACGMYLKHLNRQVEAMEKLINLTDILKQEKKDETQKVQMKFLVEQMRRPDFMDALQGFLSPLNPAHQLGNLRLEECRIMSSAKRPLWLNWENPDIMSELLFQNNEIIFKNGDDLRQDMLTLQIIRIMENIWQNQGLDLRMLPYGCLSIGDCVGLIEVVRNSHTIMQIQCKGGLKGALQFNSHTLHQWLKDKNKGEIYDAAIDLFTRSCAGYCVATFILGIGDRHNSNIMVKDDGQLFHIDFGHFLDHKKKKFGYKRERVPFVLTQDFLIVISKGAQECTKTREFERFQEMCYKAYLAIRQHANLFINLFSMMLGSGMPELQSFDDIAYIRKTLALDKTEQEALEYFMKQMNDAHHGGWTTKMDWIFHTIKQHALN

SMILES	IC50 [1]	IC50 [2]	GI50 (PC-3)	GI50 (U-87 MG)	MRT last [3]	MRT inf [4]	inhibition (U87 [5])	inhibition (U87 [6])	inhibition [7]	inhibition [8]
COc1ncc(-c2ccc3nccc(/C(C)=C/C(=O)N4CCC(O)CC4)c3c2)cc1NS(=O)(=O)c1ccc(F)cc1F	0.0014 µM	0.0061 µM	1.08 µM	0.6 µM						
COc1ncc(-c2ccc3nccc(/C(C)=C/C(=O)N4CCCC4)c3c2)cc1NS(=O)(=O)c1ccc(F)cc1F	0.0012 µM	0.0021 µM	1.16 µM	0.39 µM						
COc1ncc(-c2ccc3nccc(/C=C/C(=O)N4CCN(C)CC4)c3c2)cc1NS(=O)(=O)c1ccc(F)cc1F	0.00104 µM	0.0032 µM	0.45 µM	0.22 µM	1.89 h	2.59 h				
COc1ncc(-c2ccc3nccc(/C(C)=C\C(=O)N4CCOCC4)c3c2)cc1NS(=O)(=O)c1ccc(F)cc1F	0.023 µM	0.141 µM	8.02 µM	> 10 µM						
COc1ncc(-c2ccc3nccc(-c4ccnnc4)c3c2)cc1NS(=O)(=O)c1ccc(F)cc1F [OMIPALISIB]			0.25 µM	0.22 µM			Active	Active	Active	Active
COc1ncc(-c2ccc3nccc(/C(C)=C/C(=O)N(C)CCO)c3c2)cc1NS(=O)(=O)c1ccc(F)cc1F	0.0015 µM	0.0017 µM	0.29 µM	0.38 µM						
COc1ncc(-c2ccc3nccc(/C(C)=C/C(=O)N4CCOCC4)c3c2)cc1NS(=O)(=O)c1ccc(F)cc1F	0.0011 µM	0.0033 µM	1.67 µM	0.61 µM						
